What was measured:
OVCAR-3 [1] = test: Cytotoxicity against human OVCAR-3 cells after 120 hrs by MTS assay; conditions: OVCAR-3, 120 h
MCF7 = test: Cytotoxicity against human MCF7 cells after 72 hrs by MTS assay; type: functional, cell-based; conditions: MCF7, 72 h
How it was run: (§1)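 Cells (1 × 10^4/well) seeded the evening before. Compounds were taken from 10 mM DMSO stock into growth medium and tested at 2, 10, 25, 50 and 75 µM, four wells each, with DMSO-matched controls. Exposure was 72 h, then MTS reagent for 1.5-4 h at 37 °C, and formazan A490 was read against DMSO-treated cells. IC50 is the mean of four wells from one experiment, or of three experiments where stated.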

A-375 = test: Cytotoxicity against human A375 cells after 72 hrs by MTS assay; type: functional, cell-based; conditions: A-375, 72 h
How it was run: as §1

HT-29 = test: Cytotoxicity against human HT-29 cells after 72 hrs by MTS assay; type: functional, cell-based; conditions: HT-29, 72 h
How it was run: as §1

Daoy = test: Cytotoxicity against human DaOY cells after 72 hrs by MTS assay; type: functional, cell-based
How it was run: as §1

SK-MEL-2 = test: Cytotoxicity against human SK-MEL-2 cells after 72 hrs by MTS assay; type: functional, cell-based; conditions: SK-MEL-2, 72 h
How it was run: as §1

[2] = Cytotoxicity against human LN229 cells after 72 hrs by MTS assay; type: functional, cell-based; conditions: LN-229, 72 h
How it was run: as §1

OVCAR-3 [3] = test: Cytotoxicity against human OVCAR-3 cells after 72 hrs by MTS assay; type: functional, cell-based; conditions: OVCAR-3, 72 h
SK-MEL-2 (Homo sapiens) [4] = test: Induction of apoptosis in human SK-MEL-2 cells assessed as necrotic cells at 7.5 uM after 16 hrs by annexin assay
SK-MEL-2 (Homo sapiens) [5] = test: Induction of apoptosis in human SK-MEL-2 cells assessed as apoptotic cells at 7.5 uM after 16 hrs by annexin assay

| SMILES | IC50 (OVCAR-3 [1]) [µM] | IC50 (MCF7) [µM] | IC50 (A-375) [µM] | IC50 (HT-29) [µM] | IC50 (Daoy) [µM] | IC50 (SK-MEL-2) [µM] | IC50 [2] [µM] | IC50 (OVCAR-3 [3]) [µM] | Activity (SK-MEL-2 (Homo sapiens) [4]) [%] | Activity (SK-MEL-2 (Homo sapiens) [5]) [%] |
| --- | --- | --- | --- | --- | --- | --- | --- | --- | --- | --- |
| C=C(C)[C@@H]1CC[C@]2(CO)CC[C@]3(C)[C@H](CC[C@@H]4[C@@]5(C)CCC(NCCc6ccc(O)c(O)c6)C(C)(C)[C@@H]5CC[C@]43C)[C@@H]12 (stereo not given in full) | 4 | 17 | 6 | 6 | 10 | 17 | 9 | – | – | – |
| C=C(CNCCO)[C@@H]1CC[C@]2(CO)CC[C@]3(C)[C@H](CC[C@@H]4[C@@]5(C)CCC(NCCOC)C(C)(C)[C@@H]5CC[C@]43C)[C@@H]12 (stereo not given in full) | – | 11 | 4 | 2 | 5 | 8 | 28 | – | – | – |
| C=C(CO)[C@@H]1CC[C@]2(CO)CC[C@]3(C)[C@H](CC[C@@H]4[C@@]5(C)CC[C@H](N)C(C)(C)[C@@H]5CC[C@]43C)[C@@H]12 | 14 | 15 | 6 | 17 | 31 | 34 | 17 | – | – | – |
| C=C(CO)[C@@H]1CC[C@]2(CO)CC[C@]3(C)[C@H](CC[C@@H]4[C@@]5(C)CC[C@H](NCCO)C(C)(C)[C@@H]5CC[C@]43C)[C@@H]12 | – | 41 | 16 | 65 | 29 | 34 | 37 | 39 | – | – |
| C=C(C)[C@@H]1CC[C@]2(CO)CC[C@]3(C)[C@H](CC[C@@H]4[C@@]5(C)CCC(NCCO)C(C)(C)[C@@H]5CC[C@]43C)[C@@H]12 (stereo not given in full) | – | 5 | 2 | 2 | 6 | < 2 | 4 | 5 | – | – |
| C=C(CO)[C@@H]1CC[C@]2(CO)CC[C@]3(C)[C@H](CC[C@@H]4[C@@]5(C)CC[C@H](NCCOC)C(C)(C)[C@@H]5CC[C@]43C)[C@@H]12 | 40 | 40 | 18 | 47 | 34 | 38 | 38 | – | – | – |
| C=C(CO)[C@@H]1CC[C@]2(CO)CC[C@]3(C)[C@H](CC[C@@H]4[C@@]5(C)CC[C@H](NCCc6ccc(O)cc6)C(C)(C)[C@@H]5CC[C@]43C)[C@@H]12 | 23 | 17 | 6 | 21 | 32 | 38 | 17 | – | – | – |
| C=C(C)[C@@H]1CC[C@]2(C(=O)O)CC[C@]3(C)[C@H](CC[C@@H]4[C@@]5(C)CCC(NCc6ccc7c(c6)OCO7)C(C)(C)[C@@H]5CC[C@]43C)[C@@H]12 (stereo not given in full) | – | > 75 | > 75 | > 75 | 38 | 29 | > 75 | > 75 | – | – |
| C=C(C)[C@@H]1CC[C@]2(C(=O)O)CC[C@]3(C)[C@H](CC[C@@H]4[C@@]5(C)CC[C@H](O)C(C)(C)[C@@H]5CC[C@]43C)[C@@H]12 [BETULINIC ACID] | 40 | 30 | 22 | 31 | 11 | 7 | 29 | – | – | – |
| C=C(CNCCO)[C@@H]1CC[C@]2(CO)CC[C@]3(C)[C@H](CC[C@@H]4[C@@]5(C)CCC(=O)C(C)(C)[C@@H]5CC[C@]43C)[C@@H]12 | – | 47 | 10 | 45 | 47 | 45 | 16 | 67 | – | – |
| C=C(C)[C@@H]1CC[C@]2(CO)CC[C@]3(C)[C@H](CC[C@@H]4[C@@]5(C)CCC(NCCOC)C(C)(C)[C@@H]5CC[C@]43C)[C@@H]12 (stereo not given in full) | 22 | 8 | 7 | 19 | 8 | 7 | – | – | – | – |
| C=C(CNCCO)[C@@H]1CC[C@]2(CO)CC[C@]3(C)[C@H](CC[C@@H]4[C@@]5(C)CCC(NCCc6ccc(O)c(O)c6)C(C)(C)[C@@H]5CC[C@]43C)[C@@H]12 (stereo not given in full) | – | 4 | 7 | 4 | 5 | 5 | 32 | – | – | – |
| C=C(C)[C@@H]1CC[C@]2(C(=O)O)CC[C@]3(C)[C@H](CC[C@@H]4[C@@]5(C)CCC(NCCc6ccc(O)cc6)C(C)(C)[C@@H]5CC[C@]43C)[C@@H]12 (stereo not given in full) | – | 6 | 5 | 4 | 6 | 6 | 5 | 6 | – | – |
| C=C(CNCCc1ccc(O)cc1)[C@@H]1CC[C@]2(CO)CC[C@]3(C)[C@H](CC[C@@H]4[C@@]5(C)CC[C@H](O)C(C)(C)[C@@H]5CC[C@]43C)[C@@H]12 | – | – | – | – | 16 | 16 | – | – | – | – |
| C=C(C)[C@@H]1CC[C@]2(CO)CC[C@]3(C)[C@H](CC[C@@H]4[C@@]5(C)CCC(N)C(C)(C)[C@@H]5CC[C@]43C)[C@@H]12 (stereo not given in full) | – | 5 | 2 | 2 | 19 | 9 | < 2 | 5 | – | – |
| C=C(C)[C@@H]1CC[C@]2(CO)CC[C@]3(C)[C@H](CC[C@@H]4[C@@]5(C)CCC(NCCc6ccc(O)cc6)C(C)(C)[C@@H]5CC[C@]43C)[C@@H]12 (stereo not given in full) | 5 | 5 | 4 | 2 | < 2 | 2 | 8 | – | – | – |
| C=C(C)[C@@H]1CC[C@]2(C(=O)O)CC[C@]3(C)[C@H](CC[C@@H]4[C@@]5(C)CCC(NCCc6ccc(O)c(O)c6)C(C)(C)[C@@H]5CC[C@]43C)[C@@H]12 (stereo not given in full) | – | 37 | – | 65 | 30 | 19 | 29 | 22 | – | – |
| C=C(CNCCc1ccc(O)cc1)[C@@H]1CC[C@]2(CO)CC[C@]3(C)[C@H](CC[C@@H]4[C@@]5(C)CCC(NCCO)C(C)(C)[C@@H]5CC[C@]43C)[C@@H]12 (stereo not given in full) | – | 5 | 5 | 5 | 2 | 6 | 6 | – | < 15 | > 60 |
| C=C(CNCCc1ccc(O)cc1)[C@@H]1CC[C@]2(CO)CC[C@]3(C)[C@H](CC[C@@H]4[C@@]5(C)CCC(=O)C(C)(C)[C@@H]5CC[C@]43C)[C@@H]12 | – | 6 | 6 | 4 | 17 | 16 | 8 | – | – | – |
| C=C(CNCCO)[C@@H]1CC[C@]2(CO)CC[C@]3(C)[C@H](CC[C@@H]4[C@@]5(C)CCC(NCCO)C(C)(C)[C@@H]5CC[C@]43C)[C@@H]12 (stereo not given in full) | – | 6 | 6 | 2 | 13 | 7 | 16 | – | – | – |
| C=C(CNCCO)[C@@H]1CC[C@]2(CO)CC[C@]3(C)[C@H](CC[C@@H]4[C@@]5(C)CC[C@H](O)C(C)(C)[C@@H]5CC[C@]43C)[C@@H]12 | – | – | – | – | 35 | 15 | – | – | – | – |
| C=C(CNCCO)[C@@H]1CC[C@]2(CO)CC[C@]3(C)[C@H](CC[C@@H]4[C@@]5(C)CCC(NCc6ccc7c(c6)OCO7)C(C)(C)[C@@H]5CC[C@]43C)[C@@H]12 (stereo not given in full) | 64 | 13 | 5 | 5 | 13 | 4 | 32 | – | – | – |
| C=C(CO)[C@@H]1CC[C@]2(CO)CC[C@]3(C)[C@H](CC[C@@H]4[C@@]5(C)CC[C@H](NCc6ccc7c(c6)OCO7)C(C)(C)[C@@H]5CC[C@]43C)[C@@H]12 | 20 | 75 | > 75 | > 75 | 16 | 17 | 73 | – | – | – |
| C=C(C)[C@@H]1CC[C@]2(C(=O)O)CC[C@]3(C)[C@H](CC[C@@H]4[C@@]5(C)CCC(N)C(C)(C)[C@@H]5CC[C@]43C)[C@@H]12 (stereo not given in full) | 14 | – | – | – | 7 | 8 | – | – | – | – |
| C=C(CNCCO)[C@@H]1CC[C@]2(CO)CC[C@]3(C)[C@H](CC[C@@H]4[C@@]5(C)CCC(N)C(C)(C)[C@@H]5CC[C@]43C)[C@@H]12 (stereo not given in full) | – | 2 | 5 | < 2 | 5 | 6 | 12 | – | < 15 | > 60 |
| C=C(C)[C@@H]1CC[C@]2(C(=O)O)CC[C@]3(C)[C@H](CC[C@@H]4[C@@]5(C)CCC(NCCO)C(C)(C)[C@@H]5CC[C@]43C)[C@@H]12 (stereo not given in full) | – | 35 | 14 | 16 | < 2 | 36 | – | 28 | – | – |
| C=C(CO)[C@@H]1CC[C@]2(CO)CC[C@]3(C)[C@H](CC[C@@H]4[C@@]5(C)CC[C@H](NCCc6ccc(O)c(O)c6)C(C)(C)[C@@H]5CC[C@]43C)[C@@H]12 | – | 31 | 6 | 37 | 34 | 24 | 17 | 18 | – | – |

From ChEMBL document CHEMBL1221374, “Synthesis, proapoptotic screening, and structure-activity relationships of novel aza-lupane triterpenoids” (Bioorg Med Chem Lett, 2010)
